Compounds with a hit are over-represented: about 3.9% of the library has one in this group of screens.
TAAR1 agonist: agonists of human TAAR1. Q96RJ0. CHO RD-HGA16 TAAR1, Fluo-8 calcium fluorescence; vehicle wells 0%, saturating PEA agonist 100%. activation, % at 3 µM. actives 0.99% (n = 360,000). AID 624467;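 active = activation above the mean activation of all test compounds in the run plus 3 SD, cut at about 38% in these data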
Target sequence (Q96RJ0 whole entry, looked up): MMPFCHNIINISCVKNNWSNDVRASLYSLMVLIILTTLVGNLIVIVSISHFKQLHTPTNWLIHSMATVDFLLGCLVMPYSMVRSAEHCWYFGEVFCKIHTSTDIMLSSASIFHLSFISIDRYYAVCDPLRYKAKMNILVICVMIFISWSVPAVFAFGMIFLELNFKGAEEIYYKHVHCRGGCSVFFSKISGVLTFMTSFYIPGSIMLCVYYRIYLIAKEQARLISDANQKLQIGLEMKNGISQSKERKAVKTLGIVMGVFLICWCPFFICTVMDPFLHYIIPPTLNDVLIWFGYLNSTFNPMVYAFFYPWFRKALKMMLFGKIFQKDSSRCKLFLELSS
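Assay system: CHO-derived RD-HGA16 cells with stable Gα16 and human TAAR1; timing: 17-24 h seeding, 75 min 37 °C dye, 30 min RT; read-out: % activation from peak over basal fluorescence ratio, DMSO-to-PEA scaled; measured by: kinetic Fluo-8 calcium fluorescence; benchmarks: low control DMSO, high control PEA (EC100); doses: 3 µM single concentration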
TAAR1 antagonist: human TAAR1 antagonism; CHO RD-HGA16 TAAR1, Fluo-8 calcium fluorescence, antagonist; Q96RJ0; actives 1.5% (n = 360,000); inhibition, % at 3 µM; AID 624466;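 active = inhibition above a per-plate cutoff, the mean inhibition of test compounds on that plate plus 3 SD, cut at about 49% in these data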;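 also: 0% = DMSO plus EC80 beta-PEA response and 100% = DMSO alone without agonist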
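System: RD-HGA16 CHO cells with stable hTAAR1 and Gα16 | Probe or stimulus: EC80 β-phenethylamine stimulus | Dosing: 3 µM, single point | Times: Dye loading 75 min at 37 °C, then 30 min room temperature | Measured by: Fluo-8 calcium-sensitive fluorescence | Read-out basis: % inhibition of agonist calcium response | Replicates: n of 1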
OX1R antag-1: antagonists of human orexin 1 receptor; CHO/OX1R cells, Fluo-8 calcium fluorescence, orexin A; inhibition, % at 5 µM; actives 0.43% (n = 330,000);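 active = inhibition above its plate's threshold, mean inhibition of all tested compounds on the plate plus 3 SD, cut at about 37% in these data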;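 also: 0% = orexin A challenge wells and 100% = SB-334867-A antagonist wells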
OX1R antag-2: antagonists of human orexin 1 receptor (OX1R). OX1R-expressing cells, FRET antagonist read-out. inhibition, % at 6.6 µM. actives 1.8% (n = 330,000). AID 485270; in the data active = inhibition mostly above about 38%, no sharp cut-off; inactive = mostly below about 40%;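 also: 0% = agonist challenge alone and 100% = reference antagonist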
CHO parental Ca: counter-screen: ATP calcium response change in parental CHO cells; actives 0.63% (n = 330,000); parental CHO-K1, ATP-induced calcium, Fluo-8 fluorescence; inhibition, % at 5.6 µM;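 active = inhibition above that plate's mean sample inhibition plus 3 SD, cut at about 26% in these data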;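 also: 0% = ATP-challenged DMSO wells and 100% = DMSO wells without ATP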
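Assay system: untransfected parental CHO cell line. Also added: ATP agonist challenge. Dosing: one dose, 5.6 µM nominal. Measured by: Fluo-8 fluorescence. Read-out: % inhibition. Benchmarks: ATP wells versus no-ATP DMSO wells. Repeats: no replicates.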
Active calls of the source: *; . = no result given.

SMILES	TAAR1 agonist	TAAR1 antagonist	OX1R antag-1	OX1R antag-2	CHO parental Ca
CC(C)(C)c1ccc(-n2nc(C#N)c(Cl)cc2=O)cc1	12.8	97.2*	.	.	.
Cc1ccc(C(C)C)cc1NC(=O)Nc1ccc([N+](=O)[O-])cc1	2.2	33.9	21.6	36.3	55.4*
COCCNC(=O)COC(=O)/C=C/c1cnc2ccccc2n1	12.9	2.8	-3.2	48.3*	0.6
CC(C)(C)CC(C)(C)c1ccc(OCCOCC[N+](C)(C)Cc2ccccc2)cc1	39.8*	3.3	10.8	8.6	12.5
COC(=O)[C@]12C[C@H](CC(=O)NCc3cccc4ccccc34)C(=O)N(CCc3ccc(OC)c(OC)c3)C1=C[C@H](C(C)(C)C)O[C@@H]2C	3.4	-14.4	.	.	.
O=[N+]([O-])c1c(N2CCN(CCO)CC2)nc2ccccn12	0.1	-5.7	-7.6	70.2*	-3.0
O=C(C1CCCN(S(=O)(=O)c2cccc3nonc23)C1)N1CCN(c2ccccc2Cl)CC1 (stereo not given)	8.5	23.7	-13.9	8.0	-15.7
O=C(NN=Cc1ccccc1O)C(=O)Nc1ccc(F)cc1	0.9	-2.2	.	.	.
CCN(C(=O)CSc1nc2ccc([N+](=O)[O-])cc2s1)C1CCS(=O)(=O)C1 (stereo not given)	1.9	1.1	-4.6	68.0*	-10.3
CC(C)NC1=C(Cl)C(=O)c2ccccc2C1=O	-0.2	-5.1	-9.9	43.2*	-3.6
CC1=NN(C(=O)c2ccccc2F)C(O)(c2ccc(Cl)cc2)C1 (stereo not given)	-0.1	12.3	-29.5	3.5	-17.6
CCCCN(C(=O)c1ccc([N+](=O)[O-])s1)c1c(N)n(CCCC)c(=O)[nH]c1=O	8.0	-27.2	-20.9	62.6*	-9.2
COC(=O)[C@@]12C[C@@H](CC(=O)NCc3cccc(C(F)(F)F)c3)C(=O)N(CCc3ccc(OC)c(OC)c3)C1=CCC(C)(C)C2	7.7	57.6*	.	.	.
O=C(NCc1ccccc1Cl)C1CCCN1C(=O)Nc1ccccc1 (stereo not given)	0.4	16.5	-17.0	12.2	-22.2
CC(=O)c1c(C)[nH]c(C(=O)CN2C(=O)NC(C)(CCC(C)C)C2=O)c1C (stereo not given)	23.5	15.1	-15.5	8.2	-17.5
CCN(C(=O)C1CCN(c2nc(-c3ccc(OC)cc3)no2)CC1)c1ccc(OC)cc1	-1.9	-14.2	-3.2	19.3	35.7*
CCc1nnc(NC(=O)CN2C(=O)/C(=C/c3cc(OC)c(OC)c(OC)c3)SC2=S)s1	-1.3	-15.8	-15.4	3.5	-13.3
CC1(C(=O)NCc2ccc(C(F)(F)F)cc2)CCN1C1Cc2ccccc2C1 (stereo not given)	5.7	0.7	.	.	.
CC1CC(C)(C)Nc2ccc(OC(=O)c3ccco3)cc21 (stereo not given)	5.8	-14.9	-8.5	69.1*	-3.8
CCCCN(C=O)c1c(CC)nc2ccc(C(=O)NCCCN3CCCC3=O)cn12	0.1	1.2	.	.	.
Cn1cnc([N+](=O)[O-])c1Sc1ccc(C(C)(C)C)cc1	41.8*	28.0	-1.2	-1.7	-2.1
CCC(=O)Nc1ccc2c(c1)C(=O)c1ccccc1C2=O	2.5	3.9	-11.0	37.0*	-6.2
c1csc(-c2nc(-c3ccc(-c4ccon4)s3)no2)c1	-0.2	-0.7	28.1	39.5*	-9.2
COc1ccc(-c2csc(C(C)(O)c3ccc(F)c(F)c3)n2)cc1 (stereo not given)	0.5	19.4	.	.	.
C[C@H](NC(=O)c1nc[nH]c1C(=O)NC(c1ccccc1)c1ccccc1)C(=O)OCc1ccccc1	6.8	17.1	-25.6	21.2	-8.8
SMILES	TAAR1 agonist	TAAR1 antagonist	OX1R antag-1	OX1R antag-2	CHO parental Ca
CCNC(=S)N1CCN(CCN2C(=O)c3cccc4cccc(c34)C2=O)CC1	2.8	-16.0	-24.2	43.3	-29.9
C[C@@H](OC(=O)N1CCCCC1)[C@H]1O[C@]2(C)CCCC[C@H]1O2	19.4	-8.3	-4.9	5.8	2.6
CC(C)NS(=O)(=O)c1ccc(CCC(=O)Nc2cc(Cl)ccc2Oc2ccccc2)cc1	.	.	31.5	59.1	43.7*
C=CC[C@H](CC(=O)N(CCO)Cc1ccccc1)C(=O)NC[C@@H](OC(=O)[C@@H](CC=C)Cc1ccc(F)cc1)c1ccccc1	11.3	55.5*	9.5	6.8	-14.3
CS(=O)(=O)N1CCN(c2ccccc2NC(=S)NC(=O)c2ccccc2[N+](=O)[O-])CC1	31.0	53.9*	-32.7	2.7	-26.0
Cc1ccc(NC(=O)CSc2ncnc3ccccc23)cc1S(=O)(=O)N1CCCCCC1	5.1	24.4	21.3	38.1	34.4*
Cc1ccc(OCCNC(=O)[C@@H](Cc2ccccc2)NC(=O)[C@H]2O[C@@H](n3ccc(=O)[nH]c3=O)[C@H](O)[C@@H]2O)cc1C	5.2	-21.9	.	.	.
O=C1NC[C@H](CC2CCCCC2)N(CCC23CC4CC(CC(C4)C2)C3)C1=O	11.4	5.8	.	.	.
CCOC(=O)C1CCCN(CC(O)COc2ccc(OC)cc2C(C)(C)C)C1 (stereo not given)	39.3*	48.3	-42.9	6.2	-16.1
O=C(c1ccc([N+](=O)[O-])o1)N1CCN(Cc2ccccc2)CC1	5.4	10.1	-14.8	30.3*	-0.1
O=C(NCc1ccccc1)C(Cc1ccccc1)NS(=O)(=O)c1cccc2nsnc12 (stereo not given)	0.9	6.2	-10.2	23.6	-16.9
CC(C)C[C@H](NC(=O)N1CCOCC1)C(=O)N1CCC[C@H]1C(=O)NCc1ccccc1	3.6	-21.5	.	.	.
CCCCn1nnnc1C(c1ccccc1)N1CCN(c2cc(C)ccc2C)CC1 (stereo not given)	0.2	-11.2	.	.	.
Cc1cccc(N2C(=O)c3cccc(Oc4ccc(Cl)cc4)c3C2=O)c1	38.4*	26.0	-16.0	3.8	-11.4
Cc1cc(C)n(-c2ccc(C(=O)Nc3ccc(S(=O)(=O)NCc4ccco4)cc3)cc2)n1	15.3	62.1*	28.2	28.7	29.8
Cc1cccc(-c2noc(CN(C(=O)CCc3ccccc3)C(C)C)n2)c1	11.7	-1.9	-21.2	13.3	42.4*
COc1ccc(COCC(O)CN2CCC(CN3C(=O)c4cccc5cccc(c45)C3=O)CC2)cc1OC (stereo not given)	4.2	-13.0	-17.9	49.1*	-26.7
O=C1C(F)=CC(COC(c2ccccc2)(c2ccccc2)c2ccccc2)OC1n1cc(F)c(=O)[nH]c1=O (stereo not given)	8.8	54.3*	.	.	.
O=S(=O)(Nc1ccc(-c2csc(-c3ccccc3)n2)cc1)c1ccc(F)cc1	4.0	9.4	-18.7	12.6	-2.6
COc1ccc(/C=C2/SC(=S)N(CCCC(=O)Nc3ccc(O)cc3)C2=O)cc1OC	-2.0	-26.2	-11.3	53.8*	-1.5
CCCCC1C(=O)CC[C@H]2[C@@H]1CC(=O)[C@@H]2C/C=C\CCCC(=O)O (stereo not given in full)	.	.	-11.8	16.3	-12.6
Cn1cccc1C(=O)NC(=O)COC(=O)c1ccc(S(C)(=O)=O)c([N+](=O)[O-])c1	.	.	23.2	33.1	9.4
COc1ccccc1N(C)S(=O)(=O)c1ccc(C(=O)N(C)Cc2cccc(F)c2)cc1	9.3	16.9	.	.	.
O=C(CCn1cccc1)NCCc1ccc(Cl)cc1	0.6	-12.9	-21.4	9.6	-23.8
CCCN1C(=O)c2cc(C(=O)O)ccc2C1O (stereo not given)	0.2	4.1	-14.1	0.1	0.4

Screening results deposited in PubChem BioAssay by The Scripps Research Institute Molecular Screening Center.
